Data reported in ChEMBL document CHEMBL1147663, “Structure-activity relationships of bifunctional peptides based on overlapping pharmacophores at opioid and cholecystokinin receptors” (J Med Chem, 2006).
Activity calls are given as the source filed them. The rule behind the calls is not given here.

Legend:
[1] = target: Delta-type opioid receptor (Mus musculus) (UniProt P32300); assay: Agonist activity at delta opioid receptor assessed as inhibition of electrically stimulated ICR mouse vas deferens contraction at 1 uM; assay type: functional, tissue-based
Delta-type opioid receptor (Mus musculus), sequence (P32300 whole entry): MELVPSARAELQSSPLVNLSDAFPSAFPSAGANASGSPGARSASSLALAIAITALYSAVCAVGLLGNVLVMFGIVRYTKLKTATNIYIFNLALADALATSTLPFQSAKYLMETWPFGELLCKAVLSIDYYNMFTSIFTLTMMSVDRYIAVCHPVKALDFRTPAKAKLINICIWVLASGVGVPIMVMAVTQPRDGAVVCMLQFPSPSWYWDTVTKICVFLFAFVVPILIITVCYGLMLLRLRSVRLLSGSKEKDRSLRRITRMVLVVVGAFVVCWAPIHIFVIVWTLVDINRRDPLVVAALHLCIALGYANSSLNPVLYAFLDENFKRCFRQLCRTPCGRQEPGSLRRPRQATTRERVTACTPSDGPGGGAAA

[2] = target: T1, Delta-type opioid receptor (Homo sapiens, UniProt P41143); assay: Displacement of [3H]DPDPE from human delta opioid receptor expressed in HN9.10 cells; assay type: cell-based
T1 sequence (P41143 whole entry): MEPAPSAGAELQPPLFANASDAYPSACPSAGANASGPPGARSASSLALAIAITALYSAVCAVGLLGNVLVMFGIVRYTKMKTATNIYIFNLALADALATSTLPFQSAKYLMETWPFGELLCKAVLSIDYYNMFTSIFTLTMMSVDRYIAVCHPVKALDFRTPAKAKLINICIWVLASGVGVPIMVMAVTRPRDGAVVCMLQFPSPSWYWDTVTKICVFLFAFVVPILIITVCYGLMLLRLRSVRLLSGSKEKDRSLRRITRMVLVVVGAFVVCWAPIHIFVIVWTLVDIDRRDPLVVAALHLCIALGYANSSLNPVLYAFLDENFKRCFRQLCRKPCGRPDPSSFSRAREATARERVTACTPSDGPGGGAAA
Method in brief: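 HN9.10 cell membranes (50 μg) expressing hDOR, 10 test concentrations with 1.0 nM [3H]DPDPE in 50 mM Tris pH 7.4 with peptidase inhibitors and BSA, 3 h at 25 °C, duplicates; filtration, scintillation counting. Nonspecific with 10 μM naloxone. Ki by Cheng–Prusoff.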

[3] = target: T2, Gastrin/cholecystokinin type B receptor (Homo sapiens, UniProt P32239); assay: Displacement of [125I]CCK-8(SO3) from human CCK2 receptor expressed in HEK293 cells; assay type: cell-based
T2 sequence (P32239 whole entry): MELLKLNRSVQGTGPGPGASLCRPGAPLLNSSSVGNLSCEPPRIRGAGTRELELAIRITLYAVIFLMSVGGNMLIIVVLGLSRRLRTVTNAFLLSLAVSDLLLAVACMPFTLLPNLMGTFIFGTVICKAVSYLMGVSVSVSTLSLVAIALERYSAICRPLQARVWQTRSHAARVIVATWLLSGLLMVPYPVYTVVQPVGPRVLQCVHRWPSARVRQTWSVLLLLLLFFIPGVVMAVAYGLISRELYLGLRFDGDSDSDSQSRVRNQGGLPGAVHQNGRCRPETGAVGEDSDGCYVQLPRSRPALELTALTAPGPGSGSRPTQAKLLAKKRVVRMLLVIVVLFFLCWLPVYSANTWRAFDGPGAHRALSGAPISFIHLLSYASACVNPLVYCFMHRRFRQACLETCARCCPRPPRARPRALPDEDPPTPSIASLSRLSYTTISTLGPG

[4] = target: Mu-type opioid receptor (Cavia porcellus) (UniProt P97266); assay: Agonist activity at mu opioid receptor assessed as inhibition of electrically stimulated Hartley guinea pig ileum contraction at 1 uM; assay type: functional, tissue-based
Mu-type opioid receptor (Cavia porcellus), sequence (P97266 whole entry): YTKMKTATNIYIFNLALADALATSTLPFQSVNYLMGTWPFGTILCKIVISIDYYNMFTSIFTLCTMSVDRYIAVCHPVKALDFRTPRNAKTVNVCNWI
Method in brief: (§1)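 Longitudinal muscle–myenteric plexus strips from male Hartley guinea pig ileum, 1 g tension, oxygenated Krebs at 37 °C; 0.1 Hz, 0.4 ms supramaximal stimulation. […] Integrity checked with 10 nM PL-017. Hill-equation fit, at least four tissues.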

Mu-type opioid receptor [5] = target: T3, Mu-type opioid receptor (Rattus norvegicus, UniProt P33535); assay: Displacement of [3H]DAMGO from rat mu opioid receptor expressed in HN9.10 cells; assay type: cell-based
T3 sequence (P33535 whole entry): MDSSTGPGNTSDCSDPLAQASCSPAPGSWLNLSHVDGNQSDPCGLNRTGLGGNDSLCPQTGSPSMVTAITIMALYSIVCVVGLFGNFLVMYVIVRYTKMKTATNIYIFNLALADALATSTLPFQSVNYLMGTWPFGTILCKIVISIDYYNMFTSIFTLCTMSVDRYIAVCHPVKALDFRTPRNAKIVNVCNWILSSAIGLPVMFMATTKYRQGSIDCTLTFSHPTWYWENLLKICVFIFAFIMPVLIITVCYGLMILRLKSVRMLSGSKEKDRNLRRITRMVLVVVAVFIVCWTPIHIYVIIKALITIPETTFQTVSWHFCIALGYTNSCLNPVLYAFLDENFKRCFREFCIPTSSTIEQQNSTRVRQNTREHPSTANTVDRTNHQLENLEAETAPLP
Method in brief: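 HN9.10 cell membranes (50 μg) expressing rMOR, 10 test concentrations with 1.0 nM [3H]DAMGO in 50 mM Tris pH 7.4 with peptidase inhibitors and BSA, 3 h at 25 °C, duplicates; filtration, scintillation counting. Nonspecific with 10 μM naloxone. Ki by Cheng–Prusoff.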

[6] = target: Mu-type opioid receptor (Rattus norvegicus) (UniProt P33535); assay: (§2) Activity against [35S]GTP-gamma-S binding to rat mu opioid receptor expressed in HN9.10 cells; assay type: functional, cell-based
Mu-type opioid receptor (Rattus norvegicus), sequence (P33535 whole entry): as above
Method in brief: (§3)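 Membranes (10 μg) from HN9.10 cells stably expressing hDOR or rMOR; various drug concentrations in duplicate or triplicate, 90 min at 30 °C in HEPES pH 7.4 with GDP, MgCl2, NaCl, 0.1 nM [35S]GTPγS; filtration, scintillation counting.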

Mu-type opioid receptor [7] = target: T3, Mu-type opioid receptor; assay: as §2; assay type: functional, cell-based; method in brief: as §3
[8] = target: Delta-type opioid receptor (Mus musculus, UniProt P32300); assay: Agonist activity at delta opioid receptor assessed as inhibition of electrically stimulated ICR mouse vas deferens contraction; assay type: functional, tissue-based
Delta-type opioid receptor (Mus musculus, UniProt P32300), sequence (P32300 whole entry): as the sequence (P32300 whole entry) above
Method in brief: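 Vas deferens from male ICR mice, in 20 mL baths at 0.5 g tension, Mg-free oxygenated Krebs, 37 °C; electrical stimulation 0.1 Hz, 2.0 ms pulses, supramaximal voltage. Cumulative addition to maximal inhibition; integrity checked with 10 nM DPDPE. IC50 by Hill-equation nonlinear least-squares fit, at least four tissues.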

[9] = target: T4, Cholecystokinin receptor type A (Homo sapiens, UniProt P32238); assay: Displacement of [125I]CCK-8(SO3) from human CCK1 receptor expressed in HEK293 cells; assay type: cell-based
T4 sequence (P32238 whole entry): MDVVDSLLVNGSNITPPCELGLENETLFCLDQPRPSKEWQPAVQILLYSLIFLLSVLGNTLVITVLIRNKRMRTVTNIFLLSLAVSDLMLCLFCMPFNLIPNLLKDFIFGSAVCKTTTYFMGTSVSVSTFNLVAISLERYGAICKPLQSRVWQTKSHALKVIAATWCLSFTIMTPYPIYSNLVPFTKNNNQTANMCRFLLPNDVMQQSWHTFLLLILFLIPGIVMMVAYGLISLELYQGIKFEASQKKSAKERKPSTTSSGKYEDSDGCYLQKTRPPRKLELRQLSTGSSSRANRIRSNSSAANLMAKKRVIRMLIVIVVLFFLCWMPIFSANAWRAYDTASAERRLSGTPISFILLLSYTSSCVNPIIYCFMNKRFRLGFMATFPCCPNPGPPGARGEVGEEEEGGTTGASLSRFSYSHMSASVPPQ

[10] = target: T5, Cholecystokinin receptor type A (Homo sapiens) (UniProt P32238); conditions: HEK293
T5 sequence (whole entry): T4 sequence (P32238 whole entry)

[11] = target: T6, Gastrin/cholecystokinin type B receptor (Homo sapiens) (UniProt P32239); conditions: HEK293
T6 sequence (whole entry): T2 sequence (P32239 whole entry)

[12] = target: T1, Delta-type opioid receptor; assay: Activity against [35S]GTP-gamma-S binding to human delta opioid receptor expressed in HN9.10 cells; assay type: functional, cell-based; method in brief: as §3
Mu-type opioid receptor [13] = target: Mu-type opioid receptor (Cavia porcellus, UniProt P97266); assay: Agonist activity at mu opioid receptor assessed as inhibition of electrically stimulated Hartley guinea pig ileum contraction; assay type: functional, tissue-based; method in brief: as §1
Mu-type opioid receptor (Cavia porcellus, UniProt P97266), sequence (P97266 whole entry): as the sequence (P97266 whole entry) above

[14] = target: T4, Cholecystokinin receptor type A; assay: Antagonist activity at CCK1 receptor expressed in HEK 293 cells assessed as accumulation of [3H]inositol phosphates by PI assay; assay type: functional, cell-based, HEK293
[15] = target: T2, Gastrin/cholecystokinin type B receptor; assay: Antagonist activity at CCK2 receptor expressed in HEK293 cells assessed as accumulation of [3H]inositol phosphates by PI assay; assay type: functional, cell-based

## CCCC[C@@H](C(=O)N[C@@H](CC(=O)O)C(=O)N[C@@H](Cc1ccccc1)C(N)=O)N(C)C(=O)[C@H](Cc1c[nH]c2ccccc12)NC(=O)CNC(=O)[C@@H]1CCCN1C(=O)[C@@H](N)Cc1ccc(O)cc1
[1]
  inhibition: 5%
[2]
  IC50: 3390 nM
  Ki: 1500 nM
[3]
  IC50: 0.219 nM
  Ki: 0.22 nM
[4]
  inhibition: 1.2%

## CCCC[C@@H](NC(=O)[C@@H](N)Cc1ccc(O)cc1)C(=O)NCC(=O)N[C@H](Cc1c[nH]c2ccccc12)C(=O)N(C)[C@@H](CCCC)C(=O)N[C@@H](CC(=O)O)C(=O)N[C@@H](Cc1ccccc1)C(N)=O
[2]
  IC50: 724 nM
  Ki: 310 nM
Mu-type opioid receptor [5]
  IC50: 2880 nM
  Ki: 1200 nM
[6]
  Emax: 47%
Mu-type opioid receptor [7]
  EC50: 250 nM
[8]
  IC50: 700 nM
[9]
  IC50: 9120 nM
  Ki: 910 nM
[3]
  IC50: 1100 nM
  Ki: 1100 nM
[4]
  inhibition: 8.8%
[10]
  Log EC50: inactive
[11]
  Log EC50: inactive

## CCCC[C@H](NC(=O)[C@@H](Cc1c[nH]c2ccccc12)NC(=O)CNC(=O)[C@@H](CCCC)NC(=O)[C@@H](N)Cc1ccc(O)cc1)C(=O)N[C@@H](CC(=O)O)C(=O)N[C@@H](Cc1ccccc1)C(N)=O
[2]
  IC50: 47.9 nM
  Ki: 20 nM
Mu-type opioid receptor [5]
  IC50: 631 nM
  Ki: 270 nM
[12]
  EC50: 4.1 nM
  Emax: 75%
[6]
  Emax: 110%
Mu-type opioid receptor [7]
  EC50: 20 nM
[8]
  IC50: 310 nM
Mu-type opioid receptor [13]
  IC50: 1000 nM
[3]
  IC50: 2190 nM
  Ki: 2200 nM
[11]
  Log EC50: inactive

## CCCC[C@H](NC(=O)[C@H](Cc1c[nH]c2ccccc12)NC(=O)CNC(=O)[C@@H](Cc1ccccc1)NC(=O)[C@@H](N)Cc1ccc(O)cc1)C(=O)N[C@@H](CC(=O)O)C(=O)N[C@@H](Cc1ccccc1)C(N)=O
[2]
  IC50: 0.427 nM
  Ki: 0.2 nM
Mu-type opioid receptor [5]
  IC50: 79.4 nM
  Ki: 34 nM
[12]
  EC50: 0.9 nM
  Emax: 170%
[6]
  Emax: 180%
Mu-type opioid receptor [7]
  EC50: 1.4 nM
[8]
  IC50: 12 nM
Mu-type opioid receptor [13]
  IC50: 420 nM
[9]
  IC50: 97.7 nM
  Ki: 98 nM
[3]
  IC50: 25.7 nM
  Ki: 26 nM
[14]
  EC50: 300 nM
[15]
  EC50: 110 nM

## CCCC[C@H](NC(=O)[C@H](Cc1c[nH]c2ccccc12)NC(=O)CNC(=O)[C@@H](CCCC)NC(=O)[C@@H](N)Cc1ccc(O)cc1)C(=O)N[C@@H](CC(=O)O)C(=O)N[C@@H](Cc1ccccc1)C(N)=O
[2]
  IC50: 6.03 nM
  Ki: 2.6 nM
Mu-type opioid receptor [5]
  IC50: 60.3 nM
  Ki: 26 nM
[12]
  EC50: 4.5 nM
  Emax: 81%
[6]
  Emax: 88%
Mu-type opioid receptor [7]
  EC50: 0.46 nM
[8]
  IC50: 23 nM
Mu-type opioid receptor [13]
  IC50: 210 nM
[9]
  IC50: 9.55 nM
  Ki: 9.6 nM
[3]
  IC50: 15.1 nM
  Ki: 15 nM
[14]
  EC50: 2500 nM
[15]
  EC50: 1900 nM
